Measurements reported in ChEMBL document CHEMBL3351868, “Structure-affinity relationships and pharmacological characterization of new alkyl-resorcinol cannabinoid receptor ligands: Identification of a dual cannabinoid receptor/TRPA1 channel agonist” (Bioorg Med Chem, 2014).

Key:
[1] = organism: Homo sapiens; assay: Selectivity index, ratio of Ki for human recombinant CB2 receptor to Ki for human recombinant CB1 receptor
[2] = organism: Homo sapiens; assay: Selectivity index, ratio of Ki for human recombinant CB1 receptor to Ki for human recombinant CB2 receptor
[3] = molecular target: T1, Cannabinoid receptor 1 (Homo sapiens, UniProt P21554); assay: Displacement of [3H]CP-55,940 from human recombinant CB1 receptor expressed in HEK293 cell membranes
[4] = molecular target: T2, Cannabinoid receptor 2 (Homo sapiens, UniProt P34972); assay: Displacement of [3H]CP-55,940 from human recombinant CB2 receptor expressed in HEK293 cell membranes
[5] = molecular target: T2, Cannabinoid receptor 2; assay: Agonist activity at human recombinant CB2 receptor expressed in CHO cell membranes assessed as stimulation of [35S]GTPgammaS binding relative to basal level; assay type: functional
How it was run: (§1)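 Membranes from CHO cells stably expressing human CB1 or CB2, 50 µg protein per well, in Tris buffer with 100 mM NaCl, 5 mM MgCl2, 1 mM DTT, 1 mM EDTA, 0.1% BSA, pH 7.4. Incubated 60 min at 30°C with 0.1 nM [35S]GTPγS, 30 µM GDP and compound in DMSO. Nonspecific binding defined with 30 µM GTPγS. Filtration and scintillation counting. Percent change relative to DMSO control, n=6. EC50/Emax from sigmoidal fit.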

[6] = molecular target: T1, Cannabinoid receptor 1; assay: Agonist activity at human recombinant CB1 receptor expressed in CHO cell membranes assessed as stimulation of [35S]GTPgammaS binding relative to basal level; assay type: functional; how it was run: as §1
[7] = molecular target: T2, Cannabinoid receptor 2; assay: Agonist activity at human recombinant CB2 receptor expressed in CHO cell membranes by [35S]GTPgammaS binding assay; assay type: functional; how it was run: as §1
[8] = Inhibition of MGL in African green monkey COS7 cells cytosolic fraction assessed as reduction in 2-arachidonoyl-[3H]-glycerol hydrolysis by scintillation counting method; assay type: cell-based, Chlorocebus aethiops; conditions: cos-7
[9] = test system: COS-7; assay: Inhibition of MGL in African green monkey COS7 cells cytosolic fraction assessed as reduction in 2-arachidonoyl-[3H]-glycerol hydrolysis at 50 uM by scintillation counting method; assay type: cell-based; conditions: Chlorocebus aethiops
[10] = molecular target: T3, Fatty-acid amide hydrolase 1 (Rattus norvegicus) (UniProt P97612); assay: Inhibition of FAAH in rat brain membranes assessed as reduction in [14C] anandamide hydrolysis at 10 uM by scintillation counting method; assay type: cell membranes; conditions: Membrane
T3 sequence (whole entry): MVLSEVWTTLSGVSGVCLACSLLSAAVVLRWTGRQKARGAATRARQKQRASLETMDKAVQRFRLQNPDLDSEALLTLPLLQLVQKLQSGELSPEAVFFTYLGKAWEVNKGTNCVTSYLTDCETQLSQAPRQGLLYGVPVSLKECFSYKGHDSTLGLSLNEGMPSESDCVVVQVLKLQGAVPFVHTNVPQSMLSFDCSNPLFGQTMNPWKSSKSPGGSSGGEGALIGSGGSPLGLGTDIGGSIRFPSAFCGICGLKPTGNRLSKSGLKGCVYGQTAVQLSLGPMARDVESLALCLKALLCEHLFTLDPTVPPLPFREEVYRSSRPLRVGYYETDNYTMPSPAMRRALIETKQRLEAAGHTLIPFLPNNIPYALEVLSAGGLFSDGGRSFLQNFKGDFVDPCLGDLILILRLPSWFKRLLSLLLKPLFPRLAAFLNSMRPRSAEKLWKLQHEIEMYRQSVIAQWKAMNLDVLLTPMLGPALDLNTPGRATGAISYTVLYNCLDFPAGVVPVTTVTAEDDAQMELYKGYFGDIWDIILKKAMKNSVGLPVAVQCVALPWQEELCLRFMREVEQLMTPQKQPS

[11] = molecular target: T4, Fatty-acid amide hydrolase 1 (Rattus norvegicus, UniProt P97612); assay: Inhibition of FAAH in rat brain membranes assessed as reduction in [14C] anandamide hydrolysis by scintillation counting method; assay type: cell membranes, Membrane
T4 sequence (P97612 whole entry): T3 sequence (whole entry)

[12] = test system: COS-7; assay: Inhibition of MGL in African green monkey COS7 cells cytosolic fraction assessed as reduction in 2-arachidonoyl-[3H]-glycerol hydrolysis at 10 uM by scintillation counting method; assay type: cell-based; conditions: Chlorocebus aethiops
[13] = test system: COS-7; assay: Inhibition of MGL in African green monkey COS7 cells cytosolic fraction assessed as reduction in 2-arachidonoyl-[3H]-glycerol hydrolysis at 1 uM by scintillation counting method; assay type: cell-based; conditions: Chlorocebus aethiops
[14] = Cytotoxicity against mouse NIH/3T3 cells after 24 hrs by neutral red assay; assay type: cell-based; conditions: NIH3T3, 24 h
How it was run: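 NIH3T3 mouse fibroblasts in DMEM with 10% FCS were seeded and after 24 h exposed to compound in DMSO (5-200 µM, six replicates) for 24 h. Viability measured by neutral red uptake (3 h dye incubation, then acetic acid/ethanol extraction). IC50 derived.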

T2 sequence (P34972 whole entry): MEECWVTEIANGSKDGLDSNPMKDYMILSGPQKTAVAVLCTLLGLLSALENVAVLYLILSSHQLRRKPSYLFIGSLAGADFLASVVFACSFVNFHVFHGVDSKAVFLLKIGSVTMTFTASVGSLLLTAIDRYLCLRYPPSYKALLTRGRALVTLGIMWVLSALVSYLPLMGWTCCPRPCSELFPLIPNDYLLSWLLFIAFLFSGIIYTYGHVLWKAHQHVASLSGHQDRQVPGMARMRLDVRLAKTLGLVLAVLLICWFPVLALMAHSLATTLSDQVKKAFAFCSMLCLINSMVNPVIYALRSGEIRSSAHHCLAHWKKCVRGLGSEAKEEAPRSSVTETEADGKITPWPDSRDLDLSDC
T1 sequence (P21554 whole entry): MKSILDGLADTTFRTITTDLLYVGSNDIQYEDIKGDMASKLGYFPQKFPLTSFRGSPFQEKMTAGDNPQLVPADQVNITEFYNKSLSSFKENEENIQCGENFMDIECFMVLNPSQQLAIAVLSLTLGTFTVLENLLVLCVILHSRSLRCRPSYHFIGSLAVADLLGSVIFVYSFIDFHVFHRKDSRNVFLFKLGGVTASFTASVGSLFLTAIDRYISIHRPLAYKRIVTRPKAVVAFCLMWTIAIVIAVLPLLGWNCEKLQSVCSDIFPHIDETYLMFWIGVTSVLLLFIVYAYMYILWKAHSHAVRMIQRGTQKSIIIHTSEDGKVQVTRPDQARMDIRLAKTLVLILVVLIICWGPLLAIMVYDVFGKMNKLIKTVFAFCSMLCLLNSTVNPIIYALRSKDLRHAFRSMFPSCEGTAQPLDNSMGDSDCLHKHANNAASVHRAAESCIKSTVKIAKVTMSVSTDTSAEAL

| SMILES | Ratio Ki [1] | Ratio Ki [2] | Ki [3] [nM] | Ki [4] [nM] | also measured |
| --- | --- | --- | --- | --- | --- |
| CCCCCc1cc(O)cc(OCCCCCCCCCCC(=O)NC(CO)CO)c1 | < 0.05 | > 18.5 | > 10000 | 540 | – |
| CCCCCCC(C)(C)c1ccc([C@@H]2C[C@H](O)CC[C@H]2CCCO)c(O)c1 | – | – | – | – | Emax [5]: 66.5%; Emax [6]: 72.1% |
| CCCCCCC(C)(C)c1cc(O)cc(OCCCCCCCC(=O)NC(CO)CO)c1 | 4.6 | 0.22 | 178 | 815 | – |
| CCCCCCc1ccc(O)cc1OCCCCCCCCCCCNC(=O)C1CC1 | 0.28 | 3.6 | 900 | 250 | – |
| CCCCCCC(C)(C)c1cc(O)cc(OCCCCCCCCCCC(=O)NC23CC4CC(CC(C4)C2)C3)c1 | – | – | > 10000 | > 10000 | – |
| CCCCCCc1c(O)cccc1OCCCCCCCCCCC(=O)NC12CC3CC(CC(C3)C1)C2 | – | – | > 10000 | > 10000 | – |
| CCCCCc1cc(O)cc(OCCCCCCCCCCC(=O)Nc2ccccc2)c1 | < 0.01 | > 78.2 | > 10000 | 128 | Emax [5]: -14.4%; EC50 [7]: 701 nM |
| CCCCCc1cc(O)cc(OCCCCCCCCCCCN2C(=O)c3ccccc3C2=O)c1 | – | – | – | – | IC50 [8]: > 50 µM; Imax [9]: 15.9% |
| CCCCCCC(C)(C)c1cc(O)cc(OCCCCCCCCCCC(=O)NC(CO)CO)c1 | 0.12 | 8.22 | 1890 | 230 | – |
| CCCCCCC(C)(C)c1cc(O)cc(OCCCCCCCCCCCNC(=O)C2CC2)c1 | 0.31 | 3.18 | 2070 | 650 | – |
| CCCCCCc1ccc(O)cc1OCCCCCCCCCCC(=O)NC(CO)CO | < 0.24 | > 4.22 | > 10000 | 2370 | – |
| CCCCCCc1ccc(OCCCCCCCCCCC(=O)NC23CC4CC(CC(C4)C2)C3)cc1O | – | – | > 10000 | > 10000 | – |
| CCCCCc1cc(O)cc(OCCCCCCCC(=O)N[C@H](C)CO)c1 | 9.32 | 0.11 | 12.8 | 119 | – |
| CCCCCc1cc(O)cc(OCCCCCCCCCCC(=O)NCC(F)(F)F)c1 | 0.22 | 4.55 | 438 | 96.3 | – |
| CCCCCc1cc(O)cc(OCCCCCCCCCCC(=O)NN2CCCCC2)c1 | 0.38 | 2.63 | 1780 | 678 | IC50 [8]: > 10 µM; Imax [10]: 41%; IC50 [11]: > 10 µM; Imax [12]: 41.6% |
| CCCCCc1cc(O)cc(OCCCCCCCCCCC(=O)N[C@H](C)CO)c1 | 0.37 | 2.72 | 264 | 97.2 | – |
| CCCCCCc1ccc(OCCCCCCCCCCCNC(=O)C2CC2)cc1O | – | – | > 10000 | > 10000 | – |
| CCCCCCc1ccc(O)cc1OCCCCCCCCCCCN1C(=O)c2ccccc2C1=O | – | – | – | – | IC50 [8]: > 50 µM; Imax [9]: 16.3% |
| CCCCCc1cc(O)cc(OCCCCCCCCCCCNC2CC2)c1 | 0.91 | 1.1 | 2080 | 1890 | – |

| SMILES | Ratio Ki [1] | Ratio Ki [2] | Ki [3] [nM] | Ki [4] [nM] | also measured |
| --- | --- | --- | --- | --- | --- |
| CCCCCc1cc(O)cc(OCCCCCCCCCCCCNC2CC2)c1 | > 12.1 | < 0.08 | 830 | > 10000 | – |
| CCCCCCC(C)(C)c1cc(O)cc(OCCCCCCCC(=O)NC23CC4CC(CC(C4)C2)C3)c1 | – | – | > 10000 | > 10000 | – |
| CCCCCc1cc(O)cc(OCCCCCCCCCCCNC(=O)C2CC2)c1 | 0.17 | 6.02 | 2770 | 460 | – |
| CCCCCCC(C)(C)c1cc(O)cc(OCCCCCCCCCCCN2C(=O)c3ccccc3C2=O)c1 | – | – | – | – | IC50 [8]: > 50 µM; Imax [9]: 14.4% |
| CCCCCCC(C)(C)c1cc(O)cc(OCCCCCCCCCCC(=O)N[C@H](C)CO)c1 | 0.16 | 6.24 | 132 | 21.2 | – |
| CCCCCCC(C)(C)c1cc(O)cc(OCCCCCCCC(=O)NCC(F)(F)F)c1 | 0.07 | 14.2 | 397 | 27.9 | – |
| CCCCCCc1ccc(OCCCCCCCCCCC(=O)NC(CO)CO)cc1O | – | – | > 10000 | > 10000 | – |
| C=CCNC(=O)CCCCCCCCCCOc1cc(O)cc(CCCCC)c1 | 0.12 | 8.31 | 136 | 16.4 | – |
| CCCCCCc1ccc(OCCCCCCCCCCCN2C(=O)c3ccccc3C2=O)cc1O | – | – | – | – | IC50 [8]: > 50 µM; Imax [9]: 14.3% |
| C=CCNCCCCCCCCCCCOc1cc(O)cc(CCCCC)c1 | 1.62 | 0.62 | 1140 | 1850 | – |
| CCCCCc1cc(O)cc(OCCCCCCCCCN[C@H](C)CO)c1 | 1.43 | 0.7 | 1060 | 1520 | – |
| CCCCCc1cc(O)cc(OCCCCCCCCCCC(=O)NCc2ccccc2)c1 | < 0.02 | > 49.5 | > 10000 | 202 | – |
| CCCCCc1cc(O)cc(OCCCCCCCCCN2C(=O)c3ccccc3C2=O)c1 | – | – | – | – | IC50 [8]: > 50 µM; Imax [9]: 16.8% |
| CCCCCCCCCCC[C@@H](C[C@@H]1OC(=O)[C@H]1CCCCCC)OC(=O)CNC=O | – | – | – | – | Imax [13]: 60% |
| CCCCCCC(C)(C)c1cc(O)cc(OCCCCCCCCCN2C(=O)c3ccccc3C2=O)c1 | – | – | – | – | IC50 [8]: > 50 µM; Imax [9]: 18.8% |
| CCCCCc1cc(O)cc(OCCCCCCCCCCC(=O)NN(C)C)c1 | 0.22 | 4.63 | 845 | 183 | IC50 [8]: > 10 µM; Imax [10]: 28.2%; IC50 [11]: > 10 µM; Imax [12]: 42.9% |
| CCCCCc1cc(O)cc(OCCCCCCCCCCC(=O)NC23CC4CC(CC(C4)C2)C3)c1 | – | – | > 10000 | > 10000 | – |
| CCCCCc1cc(O)cc(OCCCCCCCCCCCNCc2ccccc2)c1 | 0.67 | 1.49 | 1240 | 830 | – |
| CCCCCCC(C)(C)c1cc(O)cc(OCCCCCCCC(=O)N[C@H](C)CO)c1 | 2.92 | 0.34 | 17.2 | 50.2 | IC50 [14]: 69 µM |
